In ChEMBL document CHEMBL5678805, “Intermittent administration of MEK inhibitor GDC-0973 plus PI3K inhibitor GDC-0941 triggers robust apoptosis and tumor growth inhibition” (Cancer Res, 2012):
Calls of active or inactive are those of the source.

Columns and labels:
NCI-H2122 [1] = test: Antitumor activity against human NCI-H2122 cells harboring KRAS […]/LKB1 P281/TP53Q61L/C176Fl/CDKN2A mutant xenografted in mouse assessed as tumor growth inhibition at 5 mg/kg, po; assay type: functional; conditions: read-out: TGI
Outline: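 NCI-H2122 (KRAS G12C) NSCLC xenografts in mice were dosed orally once daily for 21 consecutive days. Tumor volume was measured with calipers as (L×W×W)/2, and body weight was tracked. %TGI was derived from the area under the fitted growth curve per day versus vehicle. Group means with SEM were reported.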

[2] = target: Ribosomal protein S6 kinase beta-1 (Homo sapiens, UniProt P23443); test: Inhibition of p70S6K (unknown origin)
Sequence of Ribosomal protein S6 kinase beta-1 (P23443 whole entry): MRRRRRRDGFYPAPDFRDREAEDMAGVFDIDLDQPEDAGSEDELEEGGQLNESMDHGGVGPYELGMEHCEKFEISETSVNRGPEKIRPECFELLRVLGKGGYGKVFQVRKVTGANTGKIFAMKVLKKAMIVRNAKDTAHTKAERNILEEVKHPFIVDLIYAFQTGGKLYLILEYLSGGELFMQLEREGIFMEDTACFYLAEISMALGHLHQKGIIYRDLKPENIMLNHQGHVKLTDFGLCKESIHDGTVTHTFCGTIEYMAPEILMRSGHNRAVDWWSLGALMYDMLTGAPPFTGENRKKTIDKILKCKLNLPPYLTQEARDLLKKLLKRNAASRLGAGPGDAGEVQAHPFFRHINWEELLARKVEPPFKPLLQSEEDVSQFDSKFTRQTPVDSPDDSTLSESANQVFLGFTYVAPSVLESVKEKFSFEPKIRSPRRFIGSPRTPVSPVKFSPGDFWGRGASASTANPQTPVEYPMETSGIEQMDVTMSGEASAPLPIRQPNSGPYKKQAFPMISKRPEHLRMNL

CWR22R = test: Antitumor activity against human 22Rv1 cells harboring PIK3CA Q546R/TP53 Q331R mutant xenografted in mouse assessed as tumor growth inhibition at 10 mg/kg, po; assay type: functional; conditions: read-out: TGI
A2058 [3] = test: Antiproliferative activity against human A2058 cells assessed reduction in cell viability incubated for 4 days in presence of 4-(2-(1H-indazol-4-yl)-6-((4-(methylsulfonyl)piperazin-1-yl)methyl)thieno[3,2-d]pyrimidin-4-yl)morpholine by celltiter-glo assay; assay type: functional; conditions: time 4 day
Outline: (§1)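 4-day CellTiter-Glo viability read-out on melanoma lines, cells exposed to increasing concentrations of each inhibitor alone and in combination.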

SK-OV-3 = test: Antitumor activity against human SK-OV-3 cells harboring FBXW7 R505L and CDKN2A mutant xenografted in mouse assessed as tumor growth inhibition at 10 mg/kg, po; assay type: functional; conditions: read-out: TGI
Outline: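 Human tumor xenografts in mice were dosed orally at the indicated mg/kg. Tumor volume was measured with calipers as (L×W×W)/2. %TGI = 100 × [1 − (AUC treatment/d)/(AUC vehicle/d)], using the area under the fitted tumor-growth curve per day for each dose group relative to vehicle.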

[4] = target: Dual specificity mitogen-activated protein kinase kinase 7 (Homo sapiens, UniProt O14733); test: Inhibition of MKK7beta (unknown origin)
NCI-H2122 [5] = test: Antitumor activity against human NCI-H2122 cells xenografted in mouse assessed as tumor growth inhibition at 20 mg/kg, po administered once a day for 21 days; assay type: functional; conditions: NCI-H2122, 504 h, time 21 day, read-out: TGI
Outline: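 Mice bearing NCI-H2122 xenografts were given MEK inhibitor, PI3K inhibitor, or both, orally once daily for 21 consecutive days at the doses labeled. Caliper tumor volumes were calculated as (L×W×W)/2. %TGI was derived from the AUC of the fitted growth curve per day relative to vehicle.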

[6] = target: Macrophage colony-stimulating factor 1 receptor (Homo sapiens, UniProt P07333); test: Inhibition of Fms (unknown origin)
Sequence of Macrophage colony-stimulating factor 1 receptor (P07333 whole entry): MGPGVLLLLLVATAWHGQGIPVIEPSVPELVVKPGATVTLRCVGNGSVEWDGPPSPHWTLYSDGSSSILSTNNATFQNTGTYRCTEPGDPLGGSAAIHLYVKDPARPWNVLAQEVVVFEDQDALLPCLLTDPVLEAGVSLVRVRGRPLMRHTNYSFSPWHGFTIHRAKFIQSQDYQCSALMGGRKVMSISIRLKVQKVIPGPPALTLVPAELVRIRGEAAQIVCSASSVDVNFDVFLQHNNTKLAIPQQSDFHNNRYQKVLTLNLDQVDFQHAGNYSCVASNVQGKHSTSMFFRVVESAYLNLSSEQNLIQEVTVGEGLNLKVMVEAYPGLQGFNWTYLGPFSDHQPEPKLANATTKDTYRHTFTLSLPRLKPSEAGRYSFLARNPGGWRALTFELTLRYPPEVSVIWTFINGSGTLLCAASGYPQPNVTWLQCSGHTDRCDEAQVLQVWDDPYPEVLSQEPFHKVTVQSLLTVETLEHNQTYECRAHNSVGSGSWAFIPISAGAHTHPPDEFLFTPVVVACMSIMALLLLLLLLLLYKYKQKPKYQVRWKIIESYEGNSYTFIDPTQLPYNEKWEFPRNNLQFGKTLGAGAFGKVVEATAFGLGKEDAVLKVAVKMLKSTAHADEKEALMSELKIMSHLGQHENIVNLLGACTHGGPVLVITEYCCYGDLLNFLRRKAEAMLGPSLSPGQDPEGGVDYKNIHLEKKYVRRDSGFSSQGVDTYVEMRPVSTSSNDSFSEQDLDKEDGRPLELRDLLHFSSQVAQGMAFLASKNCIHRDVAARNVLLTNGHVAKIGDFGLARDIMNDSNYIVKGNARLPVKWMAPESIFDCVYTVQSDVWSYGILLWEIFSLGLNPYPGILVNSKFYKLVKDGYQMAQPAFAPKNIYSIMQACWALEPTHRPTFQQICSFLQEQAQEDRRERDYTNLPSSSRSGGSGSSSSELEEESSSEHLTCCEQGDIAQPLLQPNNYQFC

[7] = target: Protein kinase C beta type (Homo sapiens, UniProt P05771); test: Inhibition of PKCbeta2 (unknown origin)
G-361 = test: Antiproliferative activity against human G361 cells assessed reduction in cell viability incubated for 4 days in presence of 4-(2-(1H-indazol-4-yl)-6-((4-(methylsulfonyl)piperazin-1-yl)methyl)thieno[3,2-d]pyrimidin-4-yl)morpholine by celltiter-glo assay; assay type: functional; conditions: time 4 day; outline: as §1
Ephrin type-A receptor 4 = Ephrin type-A receptor 4 (Homo sapiens, UniProt P54764); test: Inhibition of EphA4 (unknown origin)
A2058 [8] = test: Antitumor activity against human A2058 cells harboring BRAF V600E/PTEN deletion mutant xenografted in mouse assessed as suppression of ERK phosphorylation at 15 mg/kg, po administered every third day for 21 days and measured after 72 hrs post dose by Western blot analysis; assay type: functional, organism-based; conditions: time 576.0 hrs
[9] = target: Phosphatidylinositol 4,5-bisphosphate 3-kinase catalytic subunit beta isoform (Homo sapiens, UniProt P42338); test: Inhibition of PI3Kbeta (unknown origin)
[10] = target: Receptor-type tyrosine-protein kinase FLT3 (Homo sapiens, UniProt P36888); test: Inhibition of Flt3 (unknown origin)
Sequence of Receptor-type tyrosine-protein kinase FLT3 (P36888 whole entry): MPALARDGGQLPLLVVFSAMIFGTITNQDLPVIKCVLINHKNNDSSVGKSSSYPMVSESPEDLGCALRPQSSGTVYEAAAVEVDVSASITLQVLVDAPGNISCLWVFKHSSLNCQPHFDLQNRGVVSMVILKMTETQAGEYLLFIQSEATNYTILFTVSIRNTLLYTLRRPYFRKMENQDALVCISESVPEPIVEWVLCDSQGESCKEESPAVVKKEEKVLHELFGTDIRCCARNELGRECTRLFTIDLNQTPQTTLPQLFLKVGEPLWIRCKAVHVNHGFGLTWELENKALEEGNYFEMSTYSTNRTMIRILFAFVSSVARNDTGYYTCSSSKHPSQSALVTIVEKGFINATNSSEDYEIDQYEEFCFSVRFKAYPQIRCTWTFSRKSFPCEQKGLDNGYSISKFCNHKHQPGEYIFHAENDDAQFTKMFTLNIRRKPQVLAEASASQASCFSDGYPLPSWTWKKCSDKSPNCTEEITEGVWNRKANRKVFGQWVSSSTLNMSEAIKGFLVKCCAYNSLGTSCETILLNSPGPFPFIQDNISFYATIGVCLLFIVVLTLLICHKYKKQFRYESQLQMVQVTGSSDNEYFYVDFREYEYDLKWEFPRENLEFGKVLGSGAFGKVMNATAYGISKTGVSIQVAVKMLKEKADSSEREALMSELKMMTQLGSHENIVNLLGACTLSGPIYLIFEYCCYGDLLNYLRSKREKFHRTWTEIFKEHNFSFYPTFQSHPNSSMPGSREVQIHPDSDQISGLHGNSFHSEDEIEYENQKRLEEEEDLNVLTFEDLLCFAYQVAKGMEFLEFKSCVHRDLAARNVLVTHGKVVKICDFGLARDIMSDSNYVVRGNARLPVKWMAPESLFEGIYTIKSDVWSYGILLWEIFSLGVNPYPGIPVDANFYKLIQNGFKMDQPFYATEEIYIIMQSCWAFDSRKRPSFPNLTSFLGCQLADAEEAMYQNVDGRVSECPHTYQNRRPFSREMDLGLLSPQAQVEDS

888-mel [11] = test: Inhibition of PI3K/MEK signaling pathway in human 888-mel cells assessed as decrease in ERK phosphorylation by incubated for 24 hrs by Western blot analysis; assay type: cell-based
[12] = target: Vascular endothelial growth factor receptor 3 (Homo sapiens, UniProt P35916); test: Inhibition of Flt4 (unknown origin)
NCI-H2122 [13] = test: Antitumor activity against human NCI-H2122 cells xenografted in mouse assessed as reduction in ERK phosphorylation at 1 to 10 mg/kg, po administered for 3 days and measured at 8 hrs by Western blot analysis; assay type: functional; parameters: scale not given: the % may be the effect or the level left; conditions: time 80 hrs
Outline: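 NCI-H2122 xenograft mice received 3 daily oral doses of 1, 3, 5 or 10 mg/kg. Tumors were collected 2, 8 and 24 h after the last dose, pulverized on dry ice and lysed. Lysates were run on 4–12% SDS-PAGE and transferred to nitrocellulose. p-ERK1/2 and t-ERK1/2 bands were quantified on an Odyssey imager and expressed relative to vehicle-treated mice (0 h).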

MeWo = test: Antiproliferative activity against human MeWo cells assessed reduction in cell viability incubated for 4 days in presence of 4-(2-(1H-indazol-4-yl)-6-((4-(methylsulfonyl)piperazin-1-yl)methyl)thieno[3,2-d]pyrimidin-4-yl)morpholine by celltiter-glo assay; assay type: functional; conditions: time 4 day; outline: as §1
[14] = target: Macrophage-stimulating protein receptor (Homo sapiens, UniProt Q04912); test: Inhibition of RON (unknown origin)
888-mel [15] = test: Inhibition of PI3K/MEK signaling pathway in human 888-mel cells assessed as decrease in AKT phosphorylation by incubated for 24 hrs by Western blot analysis; assay type: cell-based
[16] = target: Epidermal growth factor receptor (Homo sapiens, UniProt P00533); test: Inhibition of EGFR (unknown origin)
Sequence of Epidermal growth factor receptor (P00533 whole entry): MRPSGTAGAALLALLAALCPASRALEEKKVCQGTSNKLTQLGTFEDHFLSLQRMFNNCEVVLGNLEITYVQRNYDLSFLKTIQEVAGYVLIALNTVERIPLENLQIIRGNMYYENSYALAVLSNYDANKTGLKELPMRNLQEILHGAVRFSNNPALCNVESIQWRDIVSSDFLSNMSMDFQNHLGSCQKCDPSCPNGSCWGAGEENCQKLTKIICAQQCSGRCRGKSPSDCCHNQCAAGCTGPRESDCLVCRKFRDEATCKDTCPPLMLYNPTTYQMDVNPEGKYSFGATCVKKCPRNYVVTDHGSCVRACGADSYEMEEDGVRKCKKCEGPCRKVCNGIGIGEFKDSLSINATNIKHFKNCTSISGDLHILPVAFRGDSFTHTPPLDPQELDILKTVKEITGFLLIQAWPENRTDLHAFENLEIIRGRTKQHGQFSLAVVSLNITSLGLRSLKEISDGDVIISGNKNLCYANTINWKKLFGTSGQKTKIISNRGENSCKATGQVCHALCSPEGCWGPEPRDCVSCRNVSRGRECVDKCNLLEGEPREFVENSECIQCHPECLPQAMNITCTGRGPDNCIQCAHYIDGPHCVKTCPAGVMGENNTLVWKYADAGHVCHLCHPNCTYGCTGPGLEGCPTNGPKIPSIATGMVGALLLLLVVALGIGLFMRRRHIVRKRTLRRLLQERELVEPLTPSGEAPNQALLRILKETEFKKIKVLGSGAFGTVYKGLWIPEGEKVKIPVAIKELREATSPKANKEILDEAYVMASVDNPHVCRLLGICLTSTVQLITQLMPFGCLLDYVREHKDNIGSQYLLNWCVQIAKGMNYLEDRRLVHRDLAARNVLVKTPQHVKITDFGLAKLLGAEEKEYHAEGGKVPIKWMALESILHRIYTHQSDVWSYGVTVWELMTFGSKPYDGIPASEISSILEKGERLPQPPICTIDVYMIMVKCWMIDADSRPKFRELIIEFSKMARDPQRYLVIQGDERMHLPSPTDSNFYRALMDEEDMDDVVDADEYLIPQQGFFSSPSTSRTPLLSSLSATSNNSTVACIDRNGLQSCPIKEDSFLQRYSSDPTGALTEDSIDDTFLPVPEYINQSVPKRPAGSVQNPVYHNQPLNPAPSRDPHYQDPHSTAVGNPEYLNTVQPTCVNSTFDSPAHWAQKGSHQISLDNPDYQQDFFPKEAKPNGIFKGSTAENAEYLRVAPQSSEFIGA

A2058 [17] = test: Inhibition of PI3K/MEK signaling pathway in human A2058 cells assessed as decrease in ERK phosphorylation by incubated for 24 hrs by Western blot analysis; assay type: cell-based
888-mel [18] = test: Upregulation of Bim level in human 888-mel cells incubated for 24 hrs by immunoblotting analysis; assay type: functional, cell-based
[19] = target: Insulin-like growth factor 1 receptor (Homo sapiens, UniProt P08069); test: Inhibition of IGF1R (unknown origin)
Sequence of Insulin-like growth factor 1 receptor (P08069 31-736 limits assumed): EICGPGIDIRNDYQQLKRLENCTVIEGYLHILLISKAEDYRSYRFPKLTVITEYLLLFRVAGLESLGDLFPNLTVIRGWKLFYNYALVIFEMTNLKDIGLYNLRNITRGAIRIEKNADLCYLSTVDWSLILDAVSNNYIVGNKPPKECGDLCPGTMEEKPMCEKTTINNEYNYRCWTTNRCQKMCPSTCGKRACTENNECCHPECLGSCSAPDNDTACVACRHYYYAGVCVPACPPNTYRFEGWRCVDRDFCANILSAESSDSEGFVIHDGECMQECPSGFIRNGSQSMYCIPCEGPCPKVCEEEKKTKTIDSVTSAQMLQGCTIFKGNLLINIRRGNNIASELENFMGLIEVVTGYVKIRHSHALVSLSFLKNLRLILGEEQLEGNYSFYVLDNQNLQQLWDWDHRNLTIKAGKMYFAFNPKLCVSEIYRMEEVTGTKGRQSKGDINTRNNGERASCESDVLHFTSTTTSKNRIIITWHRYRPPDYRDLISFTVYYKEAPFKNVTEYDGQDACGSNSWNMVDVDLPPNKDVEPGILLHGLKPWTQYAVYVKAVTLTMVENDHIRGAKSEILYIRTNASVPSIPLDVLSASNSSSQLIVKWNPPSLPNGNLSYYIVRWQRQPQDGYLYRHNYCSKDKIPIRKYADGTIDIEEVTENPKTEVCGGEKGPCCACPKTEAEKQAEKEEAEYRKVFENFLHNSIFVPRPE
Sequence of Insulin-like growth factor 1 receptor (P08069 741-1367 limits assumed): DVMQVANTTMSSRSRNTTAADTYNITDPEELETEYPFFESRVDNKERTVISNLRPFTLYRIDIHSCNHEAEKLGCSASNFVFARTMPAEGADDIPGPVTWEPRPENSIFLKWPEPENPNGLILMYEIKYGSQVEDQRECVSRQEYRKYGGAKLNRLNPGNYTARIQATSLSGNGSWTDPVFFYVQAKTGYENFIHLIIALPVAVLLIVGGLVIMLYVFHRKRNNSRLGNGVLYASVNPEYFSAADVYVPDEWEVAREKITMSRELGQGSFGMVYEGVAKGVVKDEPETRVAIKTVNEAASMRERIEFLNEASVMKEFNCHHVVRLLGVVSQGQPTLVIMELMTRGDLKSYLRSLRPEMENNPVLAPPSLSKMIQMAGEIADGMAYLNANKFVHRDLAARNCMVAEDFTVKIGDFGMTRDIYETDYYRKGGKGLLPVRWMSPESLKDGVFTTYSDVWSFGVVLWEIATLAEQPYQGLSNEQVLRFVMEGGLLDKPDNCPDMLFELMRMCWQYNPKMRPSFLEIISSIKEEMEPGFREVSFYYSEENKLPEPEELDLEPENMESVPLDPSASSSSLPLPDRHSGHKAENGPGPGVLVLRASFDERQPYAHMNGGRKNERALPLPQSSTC

888-mel [20] = test: Induction of apoptosis in human 888-mel cells assessed as increase in cleaved PARP level incubated for 24 hrs in presence of 4-(2-(1H-indazol-4-yl)-6-((4-(methylsulfonyl)piperazin-1-yl)methyl)thieno[3,2-d]pyrimidin-4-yl)morpholine by immunoblotting analysis; assay type: functional, cell-based
888-mel [21] = test: Upregulation of Bim level in human 888-mel cells preincubated with compound for 24 hrs followed by compound washout and measured after 2 hrs by immunoblotting analysis; assay type: functional, cell-based
[22] = target: Tyrosine-protein kinase JAK2 (Homo sapiens, UniProt O60674); test: Inhibition of JAK2 (unknown origin)
[23] = target: Vascular endothelial growth factor receptor 2 (Homo sapiens, UniProt P35968); test: Inhibition of KDR (unknown origin)
[24] = target: Tyrosine-protein kinase BTK (Homo sapiens, UniProt Q06187); test: Inhibition of Btk (unknown origin)
A2058 [25] = test: Antitumor activity against human A2058 cells harboring BRAF V600E/PTEN deletion mutant xenografted in mouse assessed as increase in Bims level at 15 mg/kg, po administered every third day for 21 days and measured after 8 hrs post dose by Western blot analysis; assay type: functional, organism-based; conditions: time 512.0 hrs

O=C(c1ccc(F)c(F)c1Nc1ccc(I)cc1F)N1CC(O)([C@@H]2CCCCN2)C1 [COBIMETINIB]
63%: inhibition in vivo at 10 mg/kg (SK-OV-3)
49%: inhibition in vivo at 5 mg/kg (NCI-H2122 [1])
> 10 µM: IC50 [2] | IC50 [4] | IC50 [6] | IC50 [7] | IC50 (Ephrin type-A receptor 4) | IC50 [9] | IC50 [10] | IC50 [12] | IC50 [14] | IC50 [16] | IC50 [19] | IC50 [22] | IC50 [23] | IC50 [24]
61%: inhibition in vivo at 20 mg/kg (NCI-H2122 [5])
active: Activity (A2058 [8]) | inhibition (888-mel [11]) | inhibition (888-mel [15]) | inhibition (A2058 [17]) | Activity (888-mel [18]) | Activity (888-mel [20]) | Activity (888-mel [21]) | Activity (A2058 [25])
60%: Activity (A2058 [3]) | Activity (G-361) | Activity (MeWo)
83%: Activity (NCI-H2122 [13])
82.5%: inhibition in vivo at 10 mg/kg (CWR22R)
